Here are results for one molecule from ChEMBL document CHEMBL4715822, “Structure-based lead optimization to improve antiviral potency and ADMET properties of phenyl-1H-pyrrole-carboxamide entry inhibitors targeted to HIV-1 gp120” (Eur J Med Chem, 2018).

In series [1] the test system is Human immunodeficiency virus 1. The series can be described thus: Antiviral activity against clinical isolate HIV-1 BCF03 infected in human PBMC cells assessed as reduction in viral transmission to TZM-bl cells pretreated for 1 hr before viral transmission and further incubated for 48 hrs by luciferase based assay. The format is functional, cell-based. To be noted: Human immunodeficiency virus 1, BCF03, PBMC.

Series [2] deals with Human immunodeficiency virus 1. The series can be described thus: Antiviral activity against pseudovirus HIV-1 HXB-2 harboring Env M434I mutant infected in human U87.CD4.CXCR4 cells assessed as reduction in viral infection pretreated for 30 mins before viral infection and measured after 3 days by luciferase based assay. The class given is functional, cell-based, M:B_HXB2R. The gist of the method: (§1)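 Pseudoviruses made in HEK293T by co-transfecting an Env-deleted backbone (pSG3Δenv or pNL4-3.Luc.R-.E-) with an HXB-2 Env plasmid carrying single or double substitutions; Env sequences confirmed by sequencing. Virus pretreated 30 min with graded compound, added to U87-CD4-CXCR4 cells (1 × 10⁴/well, plated overnight), incubated 3 days. Cells lysed, luciferase measured, IC50 calculated.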

For series [3], the system named is Human immunodeficiency virus 1. The series is described as follows: Antiviral activity against pseudovirus HIV-1 HXB-2 harboring Env N425K mutant infected in human U87.CD4.CXCR4 cells assessed as reduction in viral infection pretreated for 30 mins before viral infection and measured after 3 days by luciferase based assay. The class given is functional, cell-based, M:B_HXB2R. In a few lines:
as §1

Series [4] relates to Human immunodeficiency virus 1. The series is described as follows: Antiviral activity against pseudovirus HIV-1 HXB-2 harboring wild type Env infected in human U87.CD4.CXCR4 cells assessed as reduction in viral infection pretreated for 30 mins before viral infection and measured after 3 days by luciferase based assay. As to conditions: Human immunodeficiency virus 1, M:B_HXB2R. The format is functional, cell-based.

Series [5] can be described thus: Solubility in 5% DMSO at pH 7.4 at 500 uM incubated for 90 mins in shaker by spectrophotometry. The class given is physicochemical. In a few lines:
(§2)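 DMSO stock diluted to 500 μM in universal aqueous buffer pH 7.4 with 2 or 5% DMSO final; quadruplicate, 90 min shaking at room temperature in filter plate, vacuum filtered; filtrate in 20% acetonitrile read by UV absorbance at six wavelengths. Filtrate/standard ratio binned as ~500, 100–500 or <100 μM.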

Series [6] concerns Human immunodeficiency virus 1. The series is described as follows: Antiviral activity against clinical isolate HIV-1 93BR019 infected in human PBMC cells assessed as reduction in viral transmission to TZM-bl cells pretreated for 1 hr before viral transmission and further incubated for 48 hrs by luciferase based assay. The class given is functional, cell-based. As to conditions: Human immunodeficiency virus 1, 93BR019, PBMC.

Series [7] in a line: Solubility in 2 % DMSO at pH 7.4 at 500 uM incubated for 90 mins in shaker by spectrophotometry. The format is physicochemical. In a few lines:
as §2

Series [8] relates to Human immunodeficiency virus 1. The series can be described thus: Antiviral activity against clinical isolate HIV-1 CMU02 infected in human PBMC cells assessed as reduction in viral transmission to TZM-bl cells pretreated for 1 hr before viral transmission and further incubated for 48 hrs by luciferase based assay. The format is functional, cell-based. To be noted: Human immunodeficiency virus 1, CMU02, PBMC.

SMILES strings stand for the structures. ≈ marks a conversion by molar mass, not a printed value. A value given as a limit tells only on which side of the number the result lay.

As to `COc1cnc(-n2cnc(C)n2)c2[nH]cc(C(=O)C(=O)N3CCN(C(=O)c4ccccc4)CC3)c12`, the IC50 is greater than 6000 nM in series [1]; 8 nM in series [2]; 8 nM in series [3]; 8 nM in series [4]; 100 nM in series [6]; greater than 6000 nM in series [8]. Moreover, the kinetic solubility at […], 500 µM in series [5] is 100 µM (≈ 47.3 µg/mL); in series [7], less than 100 µM.

What is called IC50 is the concentration at which inhibition is half-maximal. What is called kinetic solubility is the concentration staying in solution when a stock, usually in DMSO, is diluted into the medium.
